Most compounds without a hit are left out; they make up all but 2.1% or so of the library.
DNMT1 inh = inhibitors of human DNMT1 | 360,000 tested, 0.83% active | AID 588458 | P26358 | DNMT1 molecular beacon, Hinp1I cleavage, fluorescence | inhibition (reported as % activation of signal), % at 10 µM; in the data active = inhibition above about 50%
SUMO1 PPI mod = modulators of human SUMO1-mediated protein-protein interactions; P63165; SUMO1 binding to a labelled peptide, TR-FRET, 1 h; inhibition, % at 20 µM; 360,000 tested, 0.33% active; AID 602429; in the data active = inhibition above about 37%
Target sequence (P63165 whole entry, looked up): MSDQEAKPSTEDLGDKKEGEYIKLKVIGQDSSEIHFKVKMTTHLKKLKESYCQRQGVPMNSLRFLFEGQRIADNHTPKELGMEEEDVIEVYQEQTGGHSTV
Scp-1 inhibitor = inhibitors of human Scp-1 phosphatase. AID 493091. Q9GZU7. inhibition, % at 20 µM. Recombinant Scp1, phosphopeptide, malachite green phosphate absorbance. 340,000 tested, 0.88% active;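 active = inhibition above about 50% at 20 µM, limit read from the data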
Target sequence (Q9GZU7 76-261 limits assumed): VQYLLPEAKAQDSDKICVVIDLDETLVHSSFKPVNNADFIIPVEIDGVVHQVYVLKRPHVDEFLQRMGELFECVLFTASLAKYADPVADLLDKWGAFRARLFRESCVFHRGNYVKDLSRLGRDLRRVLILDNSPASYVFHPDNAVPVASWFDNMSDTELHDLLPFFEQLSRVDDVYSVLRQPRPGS
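Incubation: 45 min enzyme reaction at room temperature / System: truncated SCP-1 phosphatase (76-261aa) / Reagent: Phospho 17-mer peptide substrate / Buffer or medium: Acidic Tris acetate buffer with magnesium and detergent / Signal: absorbance at 630 nm / Doses: one concentration, 20 µM, with 1.0% DMSO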
STEP block = STEP (human) phosphatase inhibition; P54829; recombinant STEP, OMFP fluorogenic substrate, fluorescence; inhibition, % at 20 µM; 360,000 tested, 0.25% active; AID 588621;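 active = inhibition at 20 µM, scaled per plate between control wells, above about 37%, limit read from the data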
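System: STEP (striatal-enriched tyrosine phosphatase) enzyme, cell-free; medium: Bis-Tris pH 6.0 buffer with DTT, detergent; dosing: 20 µM, 1% DMSO; times: reaction 20 min, ambient temperature; detection: fluorescence, 480/540 nm; read-out basis: normalized % inhibition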
GRK2 aptamer HTS = human GRK2 inhibition via aptamer displacement | P25098 | bead flow cytometry, FAM-aptamer displacement from GRK2 | inhibition of aptamer binding, % at 10 µM | 330,000 tested, 0.59% active | AID 488847;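 active = inhibition of aptamer binding above 40%, roughly 3 SD of noise, on plates passing a quality check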;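 also: median bead fluorescence of bound FAM aptamer so fluorescent compounds give negative values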
LMPTP inh = LMPTP (human) inhibition; inhibition, % at 20 µM; P24666; recombinant LMPTP-A, OMFP fluorogenic substrate, fluorescence intensity; 360,000 tested, 0.22% active;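 active = compounds that cut the enzyme signal by at least half of the control window in the single-dose screen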
Target sequence (P24666 whole entry, looked up): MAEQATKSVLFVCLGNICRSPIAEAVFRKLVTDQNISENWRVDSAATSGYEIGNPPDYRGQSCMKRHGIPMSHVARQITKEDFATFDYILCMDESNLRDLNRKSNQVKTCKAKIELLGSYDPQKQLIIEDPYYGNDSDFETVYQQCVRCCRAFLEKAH
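Test system: LMPTP-A, protein tyrosine phosphatase of low molecular weight; Input: 0.625 nM enzyme; Incubation: 50 min dark incubation at room temperature; Signal: endpoint fluorescence intensity from OMFP dephosphorylation; Read-out basis: % inhibition versus control wells.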
Scp1 confirm = Scp-1 (human) inhibition, single-dose confirmed; shares compounds with Scp-1 inhibitor; recombinant SCP-1 catalytic domain, phosphate release, malachite green absorbance; inhibition, % at 20 µM; 2,500 tested, 61% active; AID 540281
MG interference = colorimetric interference in Scp-1 counter-screen; Colorimetric interference counterscreen, malachite green absorbance 630 nm; apparent inhibition (interference), % at 20 µM; 2,500 tested, under 10 active; AID 540313; shares compounds with Scp-1 inhibitor;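 also: compounds added after enzyme reaction finished so only phosphate colour detection is probed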
Scp-1 Tm shift = binds human Scp-1, shifting its melting temperature. thermal shift relative to vanadate control, % at 40 µM. shares compounds with Scp-1 inhibitor. Recombinant SCP1, Sypro Orange thermal shift Tm. 1,500 tested, 25% active. AID 540329;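 active = substances whose mean melting-temperature shift, as a percentage of the reference inhibitor's shift, reaches about 5.3%, limit read from the data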
Each line names hits and unclear results; the compound was inactive in the other large screens (follow-up assays come after a bar, where shown).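 The calls were made as follows, unless noted: active = inhibition of at least 30% at 20 µM; inactive = the rest.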

Cc1ccc(-c2csc(NCCn3c(C(F)(F)F)nc4ccccc43)n2)cc1	Scp-1 inhibitor 58.5 | Scp1 confirm inactive | MG interference inactive
COc1ccc(NC(=O)Nc2nnc(-c3ccccc3F)s2)cc1	none
CCOc1ccccc1C(=O)N(C)Cc1cc2cc(OC)ccc2[nH]c1=O	Scp-1 inhibitor 50.8 | Scp1 confirm inactive | MG interference inactive
O=C(c1ccco1)N1CCN(C(=O)c2ccc(CS(=O)c3ccc(Cl)cc3)o2)CC1 (stereo not drawn)	none
CN(C)/C=C/C(=C\C(=O)C(F)(F)F)Nc1ccc(C(F)(F)F)cc1	none
O=C(NC1CCCC1)c1ncn[nH]1	none
C[n+]1cnc(-c2ccccc2)cc1-c1ccccc1	Scp-1 inhibitor 101 | Scp1 confirm 86 | MG interference inactive | Scp-1 Tm shift inactive
CC(=O)Nc1cccc(NC(=O)Cc2cccs2)c1	none
O=C1C2CC=C(Cl)CC2C(=O)N1CCN1CCOCC1 (stereo not drawn)	none
COc1ccccc1CNC(=O)CN(C)S(=O)(=O)c1ccc2c(c1)n(C)c(=O)c(=O)n2C	none | Scp1 confirm inactive | MG interference inactive
Cc1ccc(NC2CCCN(C(=O)CCc3scnc3C)C2)cc1C (stereo not drawn)	Scp-1 inhibitor 55.0 | Scp1 confirm inactive | MG interference inactive
CCCn1nc(C(=O)Nc2cccc(S(=O)(=O)N3CCOCC3)c2)c2ccccc2c1=O	none (no result: Scp-1 inhibitor, GRK2 aptamer HTS)
Cc1noc(C)c1NC(=O)N(C)C[C@H]1Oc2c(NC(=O)NC(C)C)cccc2C(=O)N([C@H](C)CO)C[C@@H]1C	none
COc1ccc(/C=C/C(=O)NC(=S)Nc2cc([N+](=O)[O-])ccc2O)cc1OC	Scp-1 inhibitor 80, STEP block 62, LMPTP inh 56 | Scp1 confirm 54 | MG interference inactive | Scp-1 Tm shift 5.7
CCCCN(C(=O)c1cc2c(s1)CCC2)c1c(N)n(CCC)c(=O)[nH]c1=O	Scp-1 inhibitor 60 (no result: GRK2 aptamer HTS) | Scp1 confirm 50 | MG interference inactive | Scp-1 Tm shift inactive
Cn1ncc2c(=O)[nH]c(N)nc21	none (no result: GRK2 aptamer HTS)
Cc1ccc(OCC(=O)NNC(=O)Cn2nnc(-c3ccccc3)n2)cc1	Scp-1 inhibitor 53 | Scp1 confirm 41 | MG interference inactive | Scp-1 Tm shift inactive
CC(=O)NC1=NC(=O)/C(=C/c2cc(C)n(-c3cccc(C(=O)O)c3)c2C)S1	DNMT1 inh 93.2, Scp-1 inhibitor 71.8 (no result: GRK2 aptamer HTS) | Scp1 confirm 53.1 | MG interference inactive | Scp-1 Tm shift 5.3
COC(=O)CCC(=O)OC1(C)C(=O)C2=CN(Cc3ccc(OC)cc3)C(c3ccc(OC)cc3)=CC2=C(Br)C1=O (stereo not drawn)	none
Cc1ccccc1NC(=O)CN1C(=O)S/C(=C\c2ccc(-c3cccc(C(=O)O)c3C)o2)C1=O	none
CC(=O)Nc1ccc(NC(=O)c2c(-c3ccccc3Cl)noc2C)c(C)c1	none
CC(Oc1cccc(Cl)c1)C(=O)Nc1ccc(N2CCOCC2)cc1N1CCOCC1 (stereo not drawn)	none
Nc1cc(S(=O)(=O)Nc2ccccc2Cl)ccc1N1CCOCC1	none
CCOC(=O)Nc1ccc2c(c1)nc(CN1CCCCC1)n2C	none (no result: Scp-1 inhibitor)
Cc1c(NS(=O)(=O)c2cccc(C(=O)NCc3ccc(Cl)cc3)c2)c(=O)n(-c2ccccc2)n1C	none
COc1cc(NC(=O)COc2ccc(C)c(C)c2)ccc1NC(=O)c1ccco1	none
Nc1ccc(S(=O)(=O)NCC(=O)OC2CCOC2=O)cc1[N+](=O)[O-] (stereo not drawn)	Scp-1 inhibitor 55 | Scp1 confirm inactive | MG interference inactive
CCOc1ccc(N(CC)C(=O)CCS(=O)(=O)c2cccc3nonc23)cc1	none
CC1=CC(C)C2COC(c3ccc[n+](C)c3)C1C2C (stereo not drawn)	Scp-1 inhibitor 95 | Scp1 confirm inactive | MG interference inactive
COc1ccc(C(=O)N/N=C/c2cc(Br)ccc2O)cc1OC	none
COc1cccc(C(=O)OCC(=O)Nc2sc3c(c2C(N)=O)CCC3)c1O	Scp-1 inhibitor 62 | Scp1 confirm 72 | MG interference inactive | Scp-1 Tm shift 9.7
O=C(CCCCn1c(=S)[nH]c2ccsc2c1=O)NCc1ccc2c(c1)OCO2	Scp-1 inhibitor 59 | Scp1 confirm inactive | MG interference inactive
CCCc1nnc(NS(=O)(=O)c2ccccc2)s1	none
CCn1c(=O)cc(OCC(=O)NCc2ccco2)c2ccccc21	Scp-1 inhibitor 57.5 | Scp1 confirm inactive | MG interference inactive
O=C(COC(=O)CNC(=O)C1CCCCC1)Nc1ccccc1	none
Cn1c(=O)c(=O)n(C)c2cc(S(=O)(=O)CCC(=O)NCc3ccccc3)ccc21	Scp-1 inhibitor 71 | Scp1 confirm inactive | MG interference inactive
CCOC(=O)/C=C1\CN(Cc2cc(OC)c(OC)c(OC)c2)S(=O)(=O)c2ccc(C(F)(F)F)cc21	Scp-1 inhibitor 88 | Scp1 confirm 57 | MG interference inactive | Scp-1 Tm shift inactive
O=C(CCCCCCCCC(=O)N/N=C/c1ccco1)N/N=C/c1ccco1	Scp-1 inhibitor 51 | Scp1 confirm 68 | MG interference inactive | Scp-1 Tm shift inactive
COC(=O)C1=NNC(C(=O)OC)C1c1ccccc1 (stereo not drawn)	none (no result: GRK2 aptamer HTS)
C[C@H](CO)N1C[C@H](C)[C@@H](CN(C)S(C)(=O)=O)Oc2c(NC(=O)c3ccncc3)cccc2C1=O	Scp-1 inhibitor 55 | Scp1 confirm inactive | MG interference inactive
CCCCN(C(=O)c1cccc(-n2cccc2)c1)c1c(N)n(CCCC)c(=O)[nH]c1=O	Scp-1 inhibitor 70 | Scp1 confirm inactive | MG interference inactive
CCN(CC)C(=O)c1oc2ccc(S(=O)(=O)N3CC(C)CC(C)C3)cc2c1C (stereo not drawn)	none
Cc1ccccc1C(=O)Nc1ccc(C(=O)N/N=C/c2ccc(F)cc2)cc1	Scp-1 inhibitor 91 | Scp1 confirm inactive | MG interference inactive

Source: PubChem BioAssay
